Only a selection was taken, and hits are over-represented in it overall.
T cruzi inh – blocks replication of Trypanosoma cruzi. T. cruzi beta-gal in NIH3T3, luminescence, 90 h. inhibition, % (test concentration not listed). 300,000 compounds, 1.4% hits;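 active = mean inhibition across valid replicates above about 55%, limit read from the data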;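 note: signal also drops with host cell toxicity which is not excluded here; higher percent means less beta-gal luminescence so fewer parasites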
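assay system = mouse NIH/3T3 fibroblasts infected with β-gal-expressing T. cruzi Tulahuen C4 | input = 5,000 NIH/3T3 host cells per well | buffer or medium = DMEM plus 2% FBS | timing = 3 h host attachment, then at least 90 h co-culture | measured by = GalScreen luminescence, 60 min | evaluation = luminescence reflecting intracellular parasite burden, expressed as percent inhibition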
CHOP inh – inhibitors of CHOP induction in ER stress response. AID 2732. 220,000 compounds, 3.8% hits. CHO-K1 CHOP-promoter luciferase, tunicamycin-induced, 15-18 h. inhibition, % at 10 µM;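 active = compounds that reduced the stress-induced luciferase reporter signal by more than about 70% of percent inhibition, limit read from the data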
Lmaj promast – Leishmania major promastigote growth inhibition; Leishmania major promastigotes, resazurin fluorescence viability; inhibition, % at 10 µM; 200,000 compounds, 9% hits; in the data active = inhibition above about 50%;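 note: promastigotes grown with compound for 44 hours at 28 °C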
CHOP UPR activ – activators of apoptotic arm of unfolded protein response (CHOP); CHO-CHOP luciferase reporter, UPR activation, luminescence; percent of tunicamycin response over DMSO baseline; activation, % at 10 µM; 330,000 compounds, 0.34% hits; AID 449763;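 active = at 10 µM dose, activation of 40% or more, normalized to positive control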
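Evaluation: % reporter activation, DMSO baseline versus tunicamycin full activation; System: CHO-CHOP luciferase reporter cell line; Input: 500 cells/well; Incubation: 6 h compound treatment, 37 °C; Measured by: Steady-Glo luciferase luminescence; Dosing: one dose, 10 µM in 0.5% DMSO; Buffer or medium: F12 medium, 10% FBS; Benchmarks: positive tunicamycin 10 µg/mL, negative DMSO alone.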
XBP1 UPR activ – activators of adaptive arm of unfolded protein response (XBP1); CHO-XBP1 luciferase reporter, IRE1-XBP1 UPR activation, luminescence; percent of tunicamycin response, DMSO as zero; activation, % at 20 µM; 330,000 compounds, 0.33% hits; AID 463104;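 active = versus positive control, 20 µM dose yields 30% or more activation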
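incubation = overnight seeding at 37 °C, 6 h compound treatment at 37 °C | assay system = CHO-XBP1 cells stably carrying IRE1-XBP1-driven luciferase reporter | input = 1000 cells per well | detection = luciferase luminescence | dosing = single point, 20 µM final compound, 1% DMSO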
Dynein transport – blocks dynein driven cargo transport along microtubules | 220,000 compounds, 0.47% hits | z-score, hits read low | AID 1381 | 3617.4 mouse cells, GR-EGFP nuclear translocation imaging; test concentration mostly 20 µM; stimulated with dexamethasone, 1 µM; hits give low values;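 active = plate z-score of nuclear minus cytoplasmic receptor signal below a set negative limit, without overly bright fluorescence or cell loss, cut at about -3.5 in these data, passing the limit was not always enough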;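 note: z-score of nuclear minus cytoplasmic ring GR-EGFP intensity difference per well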
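Also added: dexamethasone, 1.0 µM final. Medium: tet-free, stripped-serum medium. Detection: fixed, Hoechst-stained cells imaged at 10x for EGFP. Read-out: nuclear-to-cytoplasmic GR-EGFP distribution per well. Times: induction 48 h, compound 1 h, agonist 30 min.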
Numbers stand for hits; – = inactive; · = not tested or not shown.

SMILES	T cruzi inh	CHOP inh	Lmaj promast	CHOP UPR activ	XBP1 UPR activ	Dynein transport
CN=c1scc(-c2ccc(F)cc2)n1/N=C/c1ccc(O)c(O)c1	·	71.9	100.0	–	–	–
CC(C)C(=O)Nc1ccc(NC(=O)c2cccc3c(Br)cccc23)cc1	–	·	·	–	–	·
O=C(CNc1cccc(Cl)c1)c1ccc(Cl)cc1	–	75	–	–	–	–
N=c1c(S(=O)(=O)c2ccc(Br)cc2)cc2c(=O)n3ccccc3nc2n1C1CCCCC1	–	·	·	–	–	·
COc1ccc(CNC(=O)COC(=O)C2CCC(C(C)(C)C)CC2)cc1 (stereo not drawn)	–	90	–	–	–	–
CCOC(=O)c1cc2c(ccn2C)n1CC(=O)N(Cc1ccccc1)c1ccccc1	–	–	98	–	–	–
CCC1(C)Cc2nc3[nH]c(=S)n(-c4ccccc4)c(=O)c3cc2CO1 (stereo not drawn)	–	–	56	–	–	–
COc1c(C)cc(C(=O)C2CCCN(Cc3cccc4nccnc34)C2)cc1C (stereo not drawn)	–	–	99	–	–	–
Cc1c(CCOC(=O)c2ccc(Cl)cc2Cl)sc[n+]1CC(=O)c1ccccc1	·	·	·	–	–	·
O=C(CSc1ncc(-c2ccc(F)cc2)n1Cc1ccco1)Nc1nccs1	–	–	–	–	–	–
CCCN(C(=O)c1cnccn1)c1c(N)n(Cc2ccccc2)c(=O)[nH]c1=O	·	·	·	–	–	·
Cc1c(NC(=O)COc2ccc(C(C)C)cc2)c(=O)n(-c2ccccc2)n1C	–	·	·	–	–	·
CCOC(=O)c1c(/N=C/N(C)C)sc(/C=N/Nc2ccccc2)c1-c1ccccc1	–	82	95	–	–	–
Oc1ccc(N2CCN(C(c3cccs3)c3nnnn3CCc3ccccc3)CC2)cc1 (stereo not drawn)	–	–	100	–	–	–
Cn1c(-c2ccc3c(c2)OCO3)cnc1N	–	–	–	–	–	–
O=C(COC(=O)c1ccccc1NCCO)NCC1CCCCC1	·	·	·	–	–	·
Cc1ccc(C(=O)N(C)CCOc2ccccc2)cc1S(=O)(=O)N1CCCCC1	·	·	·	–	–	·
COc1ccc(CN2CCN(CC(O)Cn3c4ccccc4c4ccccc43)CC2)cc1 (stereo not drawn)	–	–	99	–	–	–
COc1ccc(OC)c(-c2nnc(SCC(=O)N3CCCC3)o2)c1	–	·	·	–	–	·
CCOc1cc(CNCCCN2CCOCC2)ccc1OCC(=O)NC(C)(C)C	63	–	–	–	–	–
COC(=O)c1ccc(CSc2nc3c(c(=O)n2-c2ccccc2)SCC3)o1	–	–	87.4	–	–	–
CC1=C[C@H](C)[C@H](c2c(F)cccc2Cl)CC1=O	–	·	·	–	–	·
O=C(c1ccc(Cl)cc1)N1CCN(c2ccnc3cc(Cl)ccc23)CC1	69	–	66	·	·	–
COc1ccc(C(=O)C2CC2c2ccc3c(c2)OCO3)cc1 (stereo not drawn)	–	–	–	–	–	–
CNC(=O)c1c(NC(=O)c2ccco2)sc2c1CCCC2	–	·	·	–	–	·
SMILES	T cruzi inh	CHOP inh	Lmaj promast	CHOP UPR activ	XBP1 UPR activ	Dynein transport
CC1CCN(c2nc3ccc(C(=O)N4CCN(Cc5ccc6c(c5)OCO6)CC4)cc3s2)CC1	–	–	91.9	–	–	–
Cc1cc2nc3n(c2cc1C)CCCN3	67.5	·	·	–	–	·
O=C(COC(=O)Cc1c(Cl)cccc1Cl)NCCC1=CCCCC1	–	–	–	–	–	–
O=C(NC1CCCC1)C(c1ccccc1)N(C(=O)c1csnn1)c1ccccc1F (stereo not drawn)	–	·	·	–	–	·
O=C1C=C(c2ccc(Cl)c(C(F)(F)F)c2)C[C@@H](c2ccc3c(c2)OCO3)C1	·	·	·	–	–	·
CCOc1ccc(NC(=O)CSc2nnc(COc3c(C)cccc3C)o2)cc1	–	87	–	–	–	–
CC1=C([N+](=O)[O-])C(c2ccc(Cl)cc2)NC(=O)N1 (stereo not drawn)	–	·	·	–	–	·
COc1ccc(CNC(=O)C(c2ccc(C)o2)N(C(=O)c2csnn2)c2ccc(C(C)C)cc2)cc1 (stereo not drawn)	–	–	–	–	–	–
Cn1cc(C(=O)N/N=C/C2=C(N3CCOCC3)C(=C/c3ccc([N+](=O)[O-])cc3)/CC2)ccc1=O	–	·	·	–	–	·
Cc1ccc(Sc2ccc(S(=O)(=O)Nc3ccc(CC(=O)O)cc3)cc2)cc1C	·	·	·	–	–	·
CCOC(=O)c1sc(NC(=S)NC(=O)C2CCCC2)cc1C	–	–	–	–	–	–
COc1ccc(C(=O)Nc2ccccc2N2CCCC2)cc1S(=O)(=O)N1CCOCC1	–	·	·	–	–	·
COc1ccc(CN2C(=O)c3cccc4cccc2c34)cc1F	–	·	·	–	–	·
Cc1ccc(S(=O)(=O)c2nc(-c3cccs3)oc2NCCCN(C)C)cc1	–	–	98	–	–	–
CC(=O)N(CCCN(C)C)CCC(C)CCC=C(C)C (stereo not drawn)	65	–	100	–	–	–
O=C1c2ccccc2C(=O)C12OC2c1ccc(Cl)cc1Cl (stereo not drawn)	·	88	–	·	·	-4.6
Cc1noc(C)c1CSCC(=O)Oc1ccc(N(C)S(=O)(=O)c2ccc(Cl)cc2)cc1	–	·	·	–	–	·
COCC(C)n1c(-c2ccc3c(c2)NC(=O)CO3)csc1=Nc1ccc(OC(F)F)cc1 (stereo not drawn)	–	89	–	–	–	–
Cc1ccc(NC(=O)ON=C2CCCC2)cc1	–	–	84	–	–	–
Cc1[nH]n(C2=NCCS2)c(=O)c1N=Nc1cccc(C(F)(F)F)c1	60	–	99	–	–	–
COc1ccc(NC(=O)C2CCN(S(=O)(=O)c3cn(C)nc3C)CC2)cc1	–	·	·	–	–	·
CCC(=O)Nc1ccccc1Sc1ncnc2scc(-c3ccccc3)c12	–	–	–	–	–	–
COc1ccc(/C(C)=N/NC(=O)CNC(=O)/C=C\c2ccccc2OC)c(OC)c1	–	·	·	–	–	·
COc1ccc(-c2nnc(SCC(=O)Nc3ccc(C)cc3)n2C)cc1	–	–	–	–	–	–
Cc1ccc(C(NC(=O)C2CCCCC2)c2c(O)ccc3ccccc23)cc1 (stereo not drawn)	–	–	97	–	–	–
SMILES	T cruzi inh	CHOP inh	Lmaj promast	CHOP UPR activ	XBP1 UPR activ	Dynein transport
COC(=O)c1ccc(-c2sc3nc(N4CCOCC4)c4c(c3c2N)CCCC4)o1	67	–	–	–	–	–
COc1ccc(OC)c(Nc2cc(C)nc3ccccc23)c1	–	–	71	–	–	–
O=C(Cc1cccc(C(F)(F)F)c1)Nc1cc(S(=O)(=O)N2CCOCC2)ccc1N1CCCC1	·	·	·	–	–	·
CN(C)CCn1cnc2c(c1=N)C(c1ccccc1)c1ccc3ccccc3c1O2 (stereo not drawn)	–	·	·	–	–	·
COc1ccc(CCNC(=O)/C(C#N)=C/c2cccc(OCc3ccccc3)c2)cc1OC	–	–	100	–	–	–
O=C(NCCc1ccccc1F)C1CCCN1S(=O)(=O)c1ccc2ccccc2c1 (stereo not drawn)	75	–	57	–	–	–
